Data reported in PMC9926436 (Doklady. Biochemistry and Biophysics, 2023).

Assays:
[1] = system: human cytomegalovirus (HCMV), strain Davis; format: cell-based; details: Human betaherpesvirus 5, HEL, read-out: Antiviral activity, EC50, Davis
Outline: (§1)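 HEL (human embryonic lung) cell cultures infected with HCMV strain AD-169 or Davis. Antiviral activity scored as inhibition of virus-induced cytopathic effect or of plaque formation.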

[2] = system: HCMV (strains AD-169 and Davis); assay: Anti-HCMV activity in HEL cells, text statements not split by strain; format: cell-based, human cytomegalovirus; details: qualitative statement
Outline: as §1

[3] = Cytostatic activity, cell growth; format: cell-based; details: human, human embryonic lung (HEL) cells
Outline: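 Cytostatic assay in HEL cells. Value is the cytotoxic concentration needed to reduce cell growth by 50%.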

Row | EC50 [1] | SMILES | Anti-HCMV activity in words [2] | CC50 [3]
1 | 44.7 µM | O=c1ccn(Cc2cccc3ccccc23)c(=O)n1CCCCCOc1ccc(Br)cc1 [Compound 27, 3-[5-(4-Bromophenoxy)pentyl]-1-(naphthalen-1-ylmethyl)uracil] | more than one order of magnitude less active | 
2 | 9.21 µM | Nc1nc(O)c2ncn(COC(CO)CO)c2n1 [Ganciclovir, ganciclovir] |  | > 350 µM
3 | > 100 µM | O=c1c2ccccc2n(CCCCCOc2ccc(Br)cc2)c(=O)n1Cc1cccc2ccccc12 [Compound 24, 1-[5-(4-bromophenoxy)pentyl]-3-(naphthalen-1-ylmethyl)quinazolin-2,4(1H,3H)-dione] | inactive | 
4 | 1.49 µM | Nc1ccn(C[C@@H](CO)OCP(=O)(O)O)c(=O)n1 [Cidofovir, cidofovir] |  | > 300 µM
